# Autophagy HCS: autophagy modulation, high-content screen; MEF GFP-LC3 puncta imaging; test concentration mostly 10 µM; calls only at 10 µM (by protocol); 0.98% of 190,000 active; AID 463193;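 active means percentage of spot-positive cells more than 3 SD above its plate mean, without a fluorescence outlier flag or 80% toxicity; inconclusive means no clear call, values can overlap the other calls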;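 further: spot-positive cell cutoff set from DMSO-treated cells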
# ROMK mod: modulators of human ROMK potassium channel. P48048. 2% of 130,000 active. Tet-inducible ROMK, thallium flux fluorescence; actives lie on both sides. B-score at 10 µM;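 active means signal ratio slope over the read window, or its plate-corrected B-score, at least 3 SD from the plate mean, either direction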;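 further: B-score of the F/F0 ratio slope over 7 to 12 s after thallium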
# Dynein transport: blocks dynein driven cargo transport along microtubules | 3617.4 mouse cells, GR-EGFP nuclear translocation imaging; test concentration mostly 20 µM; stimulated with dexamethasone, 1 µM; hits give low values | z-score, hits read low | 0.47% of 220,000 active;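 active means plate z-score of nuclear minus cytoplasmic receptor signal below a set negative limit, without overly bright fluorescence or cell loss, cut at about -3.5 in these data, passing the limit was not always enough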;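 further: z-score of nuclear minus cytoplasmic ring GR-EGFP intensity difference per well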
#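 medium = tetracycline-free induction medium containing charcoal-stripped FBS | also added = 1.0 µM final dexamethasone stimulus | schedule = 48 h induction, 1 h compound, 30 min dex at 37 °C | technique = fixed, Hoechst-stained cells imaged at 10x for EGFP | measure = GR-EGFP nuclear translocation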
# Cl transport mod: modulates chloride dependent transport by human KCC2. KCC2 cells, thallium flux FluoZin-2 fluorescence. B-score of Tl+ flux slope (higher = more flux/activation; lower = inhibition) at 10 µM. 2.2% of 190,000 active;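 active means thallium flux slope and its plate-corrected score both differing from the plate sample mean at a set confidence after two filtering rounds, in either direction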;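 further: slope of fluorescence scaled to starting intensity during 10 to 20 s after thallium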
# Target sequence (Q9H2X9 whole entry, looked up): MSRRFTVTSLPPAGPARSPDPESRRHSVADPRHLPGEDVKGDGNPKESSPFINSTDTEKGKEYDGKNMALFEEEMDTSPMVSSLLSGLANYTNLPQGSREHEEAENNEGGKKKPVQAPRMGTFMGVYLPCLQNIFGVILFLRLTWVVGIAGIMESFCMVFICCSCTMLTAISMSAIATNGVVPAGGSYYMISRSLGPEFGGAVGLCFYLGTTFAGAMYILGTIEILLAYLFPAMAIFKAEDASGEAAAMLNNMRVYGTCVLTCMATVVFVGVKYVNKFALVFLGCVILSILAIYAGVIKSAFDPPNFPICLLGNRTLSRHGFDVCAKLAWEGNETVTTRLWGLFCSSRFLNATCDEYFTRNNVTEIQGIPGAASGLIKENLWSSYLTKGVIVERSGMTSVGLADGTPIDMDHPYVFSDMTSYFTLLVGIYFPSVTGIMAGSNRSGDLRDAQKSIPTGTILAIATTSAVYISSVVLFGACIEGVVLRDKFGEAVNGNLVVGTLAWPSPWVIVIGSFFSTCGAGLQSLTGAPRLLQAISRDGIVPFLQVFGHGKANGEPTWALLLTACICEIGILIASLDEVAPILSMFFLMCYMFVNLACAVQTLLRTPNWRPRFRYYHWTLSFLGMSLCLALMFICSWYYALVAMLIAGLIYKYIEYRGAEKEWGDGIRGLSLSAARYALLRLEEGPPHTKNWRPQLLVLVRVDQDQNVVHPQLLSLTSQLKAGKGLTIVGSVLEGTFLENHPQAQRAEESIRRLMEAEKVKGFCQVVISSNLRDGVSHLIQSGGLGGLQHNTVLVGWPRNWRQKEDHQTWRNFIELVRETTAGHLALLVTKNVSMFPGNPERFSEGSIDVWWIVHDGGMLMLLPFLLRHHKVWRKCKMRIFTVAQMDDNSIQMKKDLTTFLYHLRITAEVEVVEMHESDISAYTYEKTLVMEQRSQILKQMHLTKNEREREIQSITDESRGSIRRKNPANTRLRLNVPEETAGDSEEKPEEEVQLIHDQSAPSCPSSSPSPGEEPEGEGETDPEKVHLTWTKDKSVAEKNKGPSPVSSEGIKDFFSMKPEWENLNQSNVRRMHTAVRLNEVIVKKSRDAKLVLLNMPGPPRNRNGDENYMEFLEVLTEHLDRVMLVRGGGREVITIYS
# Redox H2O2 prof: compounds producing H2O2 with reducing agent – biochemical, NIH compound library profiling, artefact control for MLSCN library redox annotation, primary screen | DTT-dependent redox cycling H2O2, phenol red/HRP absorbance; 100% = 100 µM peroxide control, 0% = buffer | activation, % at 10 µM | 0.03% of 200,000 active | AID 878;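 active means activation of at least 50% relative to the plate's high and low controls in the primary single-dose screen; inactive means activation below 50%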;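 further: compound incubated with DTT at 0.8 mM final as the reducing agent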
# KCC2 secondary: KCC2 (human) modulation, secondary assay. shares compounds with Cl transport mod. HEK293-KCC2, thallium flux, FluoZin2 fluorescence; hits give high values. normalised thallium flux (F/F0 slope) at 10 µM. 15% of 3,700 active. AID 1713;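 active means thallium flux slope above the same plate's solvent-only control mean plus 3 SD; inconclusive means the two replicate wells disagree; inactive means no significant difference from solvent-only control wells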
# KCC2 bumet counter: thallium flux persisting under bumetanide in KCC2 cells, counter-screen secondary assay; HEK293-KCC2 + bumetanide/ouabain, thallium flux FluoZin2; hits give high values; AID 1714; shares compounds with Cl transport mod; 49% of 3,700 active; normalized thallium flux at 10 µM;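 active means thallium entry rate above the same plate's blocked-transporter control wells by more than 3 SD; inconclusive means the two repeat wells disagree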;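 further: raw slope of fluorescence over initial fluorescence between 10 and 20 s after thallium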
# KCC2 sec2: confirmation of human KCC2 transport modulators; normalized thallium flux at 10 µM; HEK293-KCC2, thallium flux FluoZin2 fluorescence; actives lie on both sides; F/F0 rise rate, 10–20 s post-thallium; 23% of 3,700 active; shares compounds with Cl transport mod; AID 1715;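 active means thallium flux slope more than 3 SD above or below the plate's solvent-only control mean, mostly below; inconclusive means the two repeat wells disagreed; inactive means no significant shift from solvent-only controls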;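 further: raw slope with 0.1% DMSO as baseline and bumetanide as block control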
# HEK counter1: parental HEK flux effect, counter-screen | thallium flux rate (normalised fluorescence) at 10 µM | HEK293 parental cells, thallium flux FluoZin2, ouabain; baseline-ratio fluorescence slope, 10–20 s after thallium | shares compounds with Cl transport mod | 46% of 3,700 active;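 active means thallium flux rate significantly above the same plate's solvent-only control wells, beyond their mean plus 3 SD; inconclusive means the two replicate wells gave conflicting results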
# KCC2 ouabain: KCC2 (human) modulation, ouabain retest; AID 1717; HEK293-KCC2, thallium flux FluoZin2 fluorescence; bidirectional: low = inhibitor, high = activator; shares compounds with Cl transport mod; raw Tl+ flux slope (below DMSO = inhibition, above = activation) at 10 µM; 48% of 3,700 active;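 active means thallium flux slope beyond 3 SD from same-plate DMSO control mean in most replicates, usually higher, sometimes lower; inconclusive means repeat tests gave conflicting results; inactive means no significant difference from controls in most replicates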;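 further: slope of initial-normalized fluorescence between seconds 10 and 20 after thallium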
# HEK counter2: parental HEK flux effect, counter-screen 2 | shares compounds with Cl transport mod | HEK293 parental, thallium flux FluoZin-2 fluorescence slope | thallium flux slope at 10 µM | 33% of 3,700 active;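 active means thallium flux slope above the same plate's solvent-control mean plus 3 SD in both duplicate wells; inconclusive means duplicate wells that disagreed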;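 further: run without ouabain in cells lacking the KCC2 cotransporter; slope of fluorescence scaled to its starting value between 10 and 20 s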
# The depositor's hits bear a star; i = inactive; ? = inconclusive; / = no result shown; + = active, no number. Compounds with a hit are over-represented: about 4.1% of the library has one in this group of screens.
SMILES,Autophagy HCS,ROMK mod,Dynein transport,Cl transport mod,Redox H2O2 prof,KCC2 secondary,KCC2 bumet counter,KCC2 sec2,HEK counter1,KCC2 ouabain,HEK counter2
COc1ccc(N2C(=O)/C(=C/c3cccs3)NC2=S)cc1,i,/,-0.26,8.7*,0,0.013*,0.022*,0.035,0.024*,0.032*,0.011*
Cc1c(N2C(=O)/C(=C\c3ccccc3O)SC2=S)c(=O)n(-c2ccccc2)n1C,/,/,-2.9,52*,/,0.027*,0.062*,0.068*,0.068*,0.063*,0.064*
CC(=NC(C)C)C1=C(O)C(C)OC1=O (stereo unspecified),i,0.26,0.13,0.69,0,/,/,/,/,/,/
CN(C1=NS(=O)(=O)c2ccccc21)c1ccc(OC(=O)c2ccncc2)cc1,i,-0.0064,-0.62,0.91,0,/,/,/,/,/,/
C=C(C)CNC(=S)Nc1cccc(N)n1,i,-0.49,1.7,1.5,-1,/,/,/,/,/,/
Fc1ccccc1Cc1noc(CN2CCN(c3ccc(Cl)cn3)CC2)n1,i,-1.2,0.43,2.3,1,/,/,/,/,/,/
O=C(CSc1nnc(-c2ccccc2)o1)N1CCc2ccccc2C1,i,-0.00028,3.4,-3.4*,0,0.0061,0.0038,0.025*,?,0.013*,0.0098
COc1cc(/C=N/NC(=O)C(=O)NCc2ccco2)cc(Br)c1O,/,/,-0.53,-1.2,/,/,/,/,/,/,/
Cc1ccc(C2CC(C(F)(F)F)n3nc(C(=O)NCC4CCCO4)cc3N2)cc1 (stereo unspecified),i,/,-0.032,-4.2*,3,0.0072,0.005,0.03,0.0079,0.019,0.011
CCc1ccccc1Nc1nc(N)nc(COC(=O)c2cccn2C)n1,i,0.0079,-0.47,-5.6*,1,0.0064,0.0035,0.028,0.0071,0.016,0.0096
NC1=NC[C@@H](Cc2ccc(O)cc2)N1CCc1cc(C(F)(F)F)cc(C(F)(F)F)c1,/,/,0.75,-3.2*,/,0.0056,0.0045,0.022*,0.0076,0.014*,0.0096
O=c1[nH]c(C2CCCCC2)nc2ccccc12,i,-0.65,-0.56,0.47,-1,/,/,/,/,/,/
CC(=O)Nc1sc(-c2ccc(Cl)cc2)nc1-c1ccccc1,/,-0.34,0.33,7.3*,/,0.019*,0.055*,0.033,0.0092*,0.024,0.01
CN1C(=O)S/C(=C\c2ccccc2OCc2ccc(C(=O)O)cc2)C1=O,i,-0.072,0.72,-2.4,-1,/,/,/,/,/,/
O=c1c2ccccc2c(-c2n[nH]c(=S)o2)nn1Cc1ccccc1,i,1.7,0.83,-4.9*,0,0.0088,0.0057,?,0.0068,0.014*,?
O=[N+]([O-])c1cc(C(F)(F)F)cc([N+](=O)[O-])c1Sc1n[nH]c(C(F)(F)F)n1,/,/,-3,0.13,/,/,/,/,/,/,/
COc1ccc(OC)c(S(=O)(=O)Nc2ccc(F)cc2)c1,i,1.7,0.31,/,0,/,/,/,/,/,/
COC(=O)Cc1cc(=O)[nH]c(/N=C(\N)Nc2ccc(C)cc2)n1,i,/,-1.1,-0.12,0,/,/,/,/,/,/
O=C(N/N=C/c1ccccn1)c1cc(-c2ccccc2)nc2ccccc12,/,/,2.4,12*,/,0.0086,0.023*,0.03,0.01*,?,0.0096
Cc1cc(NC(=O)CSc2nnc(COc3ccccc3)n2Cc2ccco2)no1,i,-0.15,-0.33,/,0,/,/,/,/,/,/
CC(=O)c1c(N2CCOCC2)[nH]c(-c2ccccc2)nc1=S,i,0.35,2.3,13*,0,0.017*,0.032*,?,0.019*,0.041*,?
Cc1ccc(-n2ncc(-c3nn[nH]n3)c2N)cc1,/,-1.1,0.86,0.52,/,/,/,/,/,/,/
CCC(CC)C(=O)Nc1cc(=O)n(C)c(=O)n1C,i,/,1.8,4.1*,-1,0.0062,0.0049,0.028,0.0078,0.019,0.011
Cc1ccc(C)c(N2CCN(C(=O)C34CC5CC(C3)CC(n3nnc(C)n3)(C5)C4)CC2)c1,/,/,1,-0.072,/,/,/,/,/,/,/
O=C(c1cc2cc([N+](=O)[O-])ccc2oc1=O)N1CCN(C2CCCCC2)CC1,i,-0.77,-1.2,0.18,0,/,/,/,/,/,/
SMILES,Autophagy HCS,ROMK mod,Dynein transport,Cl transport mod,Redox H2O2 prof,KCC2 secondary,KCC2 bumet counter,KCC2 sec2,HEK counter1,KCC2 ouabain,HEK counter2
Cc1cc(C)c(S(=O)(=O)/N=C2/C=C(SCC(=O)O)C(=O)c3ccccc32)cc1C,i,-1.2,-0.59,-4.2*,0,0.0061,0.007*,?,0.0072,0.018,0.011
O=C(Nn1c(O)c(C=C2N=c3ccccc3=N2)sc1=S)c1ccccc1,i,/,-0.3,-3.5*,-2,0.0069,0.0045,0.022*,0.0075,0.013*,0.01
COc1ccccc1-c1c(C)c(C)nc(N)c1C#N,i,-0.15,0.47,-0.091,2,/,/,/,/,/,/
Cc1ccc(S(=O)(=O)/N=C(/NC(=S)Nc2ccccc2)c2ccccc2)cc1,i,0.96,0.4,7.2,1,/,/,/,/,/,/
CCC(c1nnnn1C(C)(C)CC)N(CCCO)Cc1cc2cc(C)cc(C)c2[nH]c1=O (stereo unspecified),i,/,-0.16,-0.77,-1,/,/,/,/,/,/
CCOC(=O)/C(C)=N/NC(=O)c1ccc([N+](=O)[O-])cc1,i,-0.5,-0.84,23*,0,0.0094*,0.032*,0.038*,0.034*,0.039*,0.025*
COC(=O)CNC(=S)NC(=O)c1ccc(C(C)(C)C)cc1,i,-1,-0.00075,6.3*,0,0.0054,0.015*,0.032,0.011*,?,?
Cc1cc2nnc(SCC(=O)Nc3cc(S(=O)(=O)N4CCOCC4)ccc3Cl)n2c2ccccc12,i,/,0.3,-4.7*,0,0.0057,?,0.024*,0.0057*,0.013*,0.0082*
CCN(CC)S(=O)(=O)c1ccc(Cl)c(OC)c1,i,-0.45,0.15,/,0,0.008,0.0051,0.029,0.0065,0.02,0.0087
O=C(NC(=S)NC1CCCc2ccccc21)c1ccco1 (stereo unspecified),+,1.3,-0.023,63*,-3,0.03*,0.17*,0.046*,0.097*,0.11*,0.035*
